Data taken from BindingDB's records for doi:10.1016/j.bmc.2019.06.043 (Marquette University, 2019).

Molecular target: T1, Proteinase-activated receptor 1 (Homo sapiens, UniProt P25116)
T1 sequence (P25116 whole entry): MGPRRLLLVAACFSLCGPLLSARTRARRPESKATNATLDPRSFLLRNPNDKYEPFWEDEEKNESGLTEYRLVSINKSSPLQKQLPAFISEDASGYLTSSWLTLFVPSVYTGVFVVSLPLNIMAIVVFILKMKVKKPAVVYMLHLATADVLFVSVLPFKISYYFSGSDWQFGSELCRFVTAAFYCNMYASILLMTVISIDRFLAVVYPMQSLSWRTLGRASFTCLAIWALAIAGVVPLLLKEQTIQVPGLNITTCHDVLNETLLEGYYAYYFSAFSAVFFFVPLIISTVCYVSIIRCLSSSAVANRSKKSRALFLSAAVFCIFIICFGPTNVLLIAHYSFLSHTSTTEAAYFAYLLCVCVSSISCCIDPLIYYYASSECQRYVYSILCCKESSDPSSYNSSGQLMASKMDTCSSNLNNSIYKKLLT
Assay: Negative allosteric modulation of PAR1 in human EAhy926 cells assessed as reduction in TFLLRN-NH2-induced intracellular calcium mobilization incubated for 15 mins followed by TFLLRN-NH2 addition by Fluo-4-AM dye based fluorescence assay
How it was run: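 Adherent EA.hy926 endothelial cells in 96-well format, intracellular Ca2+ mobilization triggered by PAR1 agonist TFLLRN-NH2 at 5 µM; single-point % inhibition at 10 µM (n = 4 wells, SEM); 7-point concentration-response curves, 3 wells per concentration, pIC50 from 4-variable non-linear regression; average IC50 ± SEM over independent assays.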

IC50: 794 nM
SMILES: CCCC(=O)Nc1cccc(NC(=O)c2ccccc2Br)c1
